Converted amounts (≈) assume the structure as drawn. The source made the active and inactive calls. The rule behind the calls is not given here.
Experiments:
Staphylococcus aureus [1] = assay: Antimicrobial activity against Staphylococcus aureus at 1.9 mg/ml by standard disk assay; type: functional, organism-based
In short: (§1)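 Tested at one concentration only, 1.9 mg/ml.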

[2] = Cytotoxicity against CHOK1 cells; type: cell-based, Cricetulus griseus; details: chinese hamster, CHO-K1 cells; read-out: ED50 (the source's name)
In short: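 CHO-K1 cell growth inhibition, reported as ED50 in µg/ml.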

Klebsiella pneumoniae [3] = assay: Antimicrobial activity against Klebsiella pneumoniae at 1.9 mg/ml by standard disk assay; type: functional, organism-based; in short: as §1
Proteus vulgaris [4] = assay: Antimicrobial activity against Proteus vulgaris at 1.9 mg/ml by standard disk assay; type: functional, organism-based; in short: as §1
Staphylococcus aureus [5] = assay: Antimicrobial activity against Staphylococcus aureus by standard disk assay; type: functional, organism-based; in short: as §1
Escherichia coli = assay: Antimicrobial activity against Escherichia coli by standard disk assay; type: functional, organism-based
Hafnia alvei = assay: Antimicrobial activity against Hafnia alvei by standard disk assay; type: functional, organism-based
Klebsiella pneumoniae [6] = assay: Antimicrobial activity against Klebsiella pneumoniae by standard disk assay; type: functional, organism-based; in short: as §1
Proteus vulgaris [7] = assay: Antimicrobial activity against Proteus vulgaris by standard disk assay; type: functional, organism-based; in short: as §1

Row | Structure (SMILES) | Activity (Staphylococcus aureus [1]) | CC50 [2] [µg/mL] | Activity (Klebsiella pneumoniae [3]) | Activity (Proteus vulgaris [4]) | Activity (Staphylococcus aureus [5]) | Activity (Escherichia coli) | Activity (Hafnia alvei) | Activity (Klebsiella pneumoniae [6]) | Activity (Proteus vulgaris [7])
1 | CC1=CCC[C@H](C)[C@@]1(C)CC/C(C)=C/CC/C(C)=C/CS(=O)(=O)CCNC(=N)N | Active | 5.7 (≈ 13.5 µM) | Active | Active | – | – | – | – | –
2 | CC1=CCC[C@H](C)[C@@]1(C)CC/C(C)=C/CC/C(=C/CS(=O)(=O)CCNC(=N)N)CO | – | 2.21 (≈ 5.03 µM) | – | – | Active | Active | Active | Active | Active

— ChEMBL document CHEMBL1159018, “(-)-agelasidine C and (-)-agelasidine D, two new hypotaurocyamine diterpenoids from the Caribbean sea sponge Agelas clathrodes” (J Nat Prod, 1992)
